NR2E3 ag-1: NR2E3 (human) agonism; GST-NR2E3/biotin-RetCOR TR-FRET, 1536-well; inhibition of corepressor binding, % at 4.78 µM; 320,000 tested, 0.12% active; AID 2300;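 active = percent inhibition above the cutoff of mean plus 3 SD of all tested compounds, set per screening campaign, cut at about 20% in these data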
Target sequence (Q9Y5X4 whole entry, looked up): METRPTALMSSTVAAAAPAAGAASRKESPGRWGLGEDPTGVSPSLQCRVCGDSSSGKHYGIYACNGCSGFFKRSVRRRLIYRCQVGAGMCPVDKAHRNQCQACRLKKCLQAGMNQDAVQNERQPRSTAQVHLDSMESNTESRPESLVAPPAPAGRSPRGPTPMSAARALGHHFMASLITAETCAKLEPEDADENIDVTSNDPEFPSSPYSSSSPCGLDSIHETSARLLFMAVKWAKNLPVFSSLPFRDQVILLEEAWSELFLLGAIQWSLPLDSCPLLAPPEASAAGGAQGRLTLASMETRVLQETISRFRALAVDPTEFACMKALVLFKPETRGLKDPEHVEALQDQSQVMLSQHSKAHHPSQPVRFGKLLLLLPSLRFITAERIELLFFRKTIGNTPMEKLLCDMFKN
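system = GST-tagged NR2E3 plus biotinylated RetCOR corepressor | input = 1.35 nM GST-NR2E3 | also added = 7 nM biotin-RetCOR | schedule = 5 h incubation at 4 °C | measured by = TR-FRET with europium anti-GST and streptavidin-D2, 340 nm excitation | read-out = percent loss of FRET ratio relative to control wells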
GAA850 FXN act: activators of GAA850 frataxin (FXN) promoter; HEK293 lucGAA850 FXN promoter luciferase reporter, 24 h; percent of 10 µM SAHA response; activation, % at 6 µM; 360,000 tested, 0.56% active;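 active = activation above the average of all compounds screened plus 3 SD, cutoff fixed separately per campaign, cut at about 7.5% in these data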
T cell modulator: T cell immune modulation candidate. 330,000 tested, 0.068% active. 2C CD8+ T cell-vesicle binding, flow cytometry; active compounds read low. AID 2052. response (vesicle binding), % at 7 µM;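 active = response, share of CD8 T cells binding vesicles, and their 90th percentile fluorescence all below set limits, cut at about 80% in these data, passing the limit was not always enough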;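 note: values below 100% mean blocked vesicle binding to the CD8+ T cells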
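incubation = binding step 1.5 h, 37 °C, antibody labelling 20 min, ice | test system = 2C mouse CD8+ T cells | read-out basis = percent CD8+ FL2 mean versus row control | controls = Peptide-free naked vesicles (low) and QL9 vesicles with 0.7% DMSO vehicle (high) | detection = flow cytometry of vesicle-bound cells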
NR2E3 ag-2: human photoreceptor-specific nuclear receptor agonism; inhibition of corepressor binding, % at 3.98 µM; 360,000 tested, 0.35% active; CHO-S Gal4-NCOR/VP16-NR2E3 two-hybrid, luciferase;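 active = inhibition above the mean of all tested compounds plus 3 SD, cut at about 70% in these data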;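 note: higher means lower luciferase signal from less NR2E3 corepressor binding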
Myeloid diff MLP: promotes myeloid progenitor differentiation; ER-HoxA9 myeloid progenitors, lysozyme-GFP differentiation, flow cytometry; 360,000 tested, 1% active; calls only at 10 µM;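 active = normalized GFP-positive differentiation at or above the plate's own cutoff, the solvent-only control mean plus 3 SD; inconclusive = no clear call, values can overlap the other calls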;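 note: cells exposed to compound for four days before flow analysis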
NR2E3 ag confirm: NR2E3 agonism confirmed in two-hybrid assay | inhibition, % at 3.98 µM | 2,300 tested, 51% active | CHO-S mammalian two-hybrid NR2E3-NCOR, luciferase luminescence | shares compounds with NR2E3 ag-2 | AID 624378;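 active = average inhibition above a cutoff equal to the mean inhibition of all tested compounds plus one SD, cut at about 70% in these data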
GAL4-VP16 luc: reduces GAL4-VP16 reporter signal in NR2E3 counterscreen. shares compounds with NR2E3 ag-2. CHO-S GAL4-VP16 luciferase reporter, luminescence. inhibition, % at 3.98 µM. 2,300 tested, 29% active;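 active = mean inhibition above a cutoff equal to the average over all tested compounds plus one standard deviation, cut at about 70% in these data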;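 note: luciferase from a UAS reporter driven by GAL4-VP16 transactivation; higher means less reporter light so more repression of VP16 activity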
Each line names hits and unclear results; the compound was inactive in the other large screens (follow-up assays come after a bar, where shown). Compounds with a hit are over-represented: about 2% of the library has one in this group of screens.

c1ccc(CCNc2nc(-c3ccccn3)nc3ccccc23)cc1	NR2E3 ag-2 103.2, Myeloid diff MLP inconclusive | NR2E3 ag confirm 99.8 | GAL4-VP16 luc 84.6
CC(C)(C)OC(=O)N1CCc2onc(-c3ccc(Cl)cc3)c2C1=O	none (no result: NR2E3 ag-1, T cell modulator)
COc1ccc(C(=O)Cn2c(C(C)=O)nc3ccccc32)cc1	none (no result: NR2E3 ag-1, T cell modulator, Myeloid diff MLP) | NR2E3 ag confirm inactive | GAL4-VP16 luc inactive
CCN1C(=O)N[C@@H](c2cccc(C(F)(F)F)c2)[C@@H](C(=O)OC)[C@H]1C	none
CCCOc1ccc(OCC(=O)c2[nH]c(C)c(C(C)=O)c2C)cc1	NR2E3 ag-2 79 | NR2E3 ag confirm 94 | GAL4-VP16 luc 78
COc1cccc(NC(=O)C2(C)CCN2C(=O)Cc2ccc(-c3ccccc3)cc2)c1 (configuration not stated)	none (no result: NR2E3 ag-1, T cell modulator)
OC[C@@H]1CN(Cc2ccc(-c3ccccc3)cc2)C[C@H](n2cnc3c(NCc4ccco4)ncnc32)O1	none (no result: NR2E3 ag-1, T cell modulator) | NR2E3 ag confirm 75 | GAL4-VP16 luc inactive
COc1ccc(S(=O)(=O)Nc2ccc(Cc3ccncc3)cc2)cc1OC	none | NR2E3 ag confirm 72 | GAL4-VP16 luc inactive
O=c1c2ccccc2sn1-c1ccc(Cl)cc1	none (no result: NR2E3 ag-1, T cell modulator) | NR2E3 ag confirm inactive | GAL4-VP16 luc inactive
Cc1noc(C)c1COC(=O)c1cccc(S(=O)(=O)N2CCCCCC2)c1	none | NR2E3 ag confirm inactive | GAL4-VP16 luc inactive
O=C(CCNC(=O)c1ccc([N+](=O)[O-])cc1)NCc1cccs1	none (no result: NR2E3 ag-1)
O=C(CC1C(=O)NCCN1Cc1cccc(Oc2ccccc2)c1)NCCCn1cccn1 (configuration not stated)	none
CS(=O)(=O)c1ccc(-c2csc(C(O)(c3ccccc3)C(F)(F)F)n2)cc1 (configuration not stated)	none (no result: NR2E3 ag-1, T cell modulator)
O=[N+]([O-])c1cc(S(=O)(=O)Nc2cccc(C(F)(F)F)c2)ccc1-n1nnc2ccccc21	NR2E3 ag-2 95.5 | NR2E3 ag confirm 98.0 | GAL4-VP16 luc 87.2
c1ccc(-c2nc(N3CCCCCC3)c3ccccc3n2)nc1	NR2E3 ag-2 109.3 | NR2E3 ag confirm 100.4 | GAL4-VP16 luc 72.7
COc1ccc(C)cc1NS(=O)(=O)c1ccc2c(c1)NC(=O)C(C)S2 (configuration not stated)	none
COc1cc2cc(C(=O)Nc3ccc4c(c3)OCCO4)[nH]c2cc1OC	none | NR2E3 ag confirm inactive | GAL4-VP16 luc inactive
CC(OC(=O)c1ccc(NC(=O)CC#N)cc1)C(=O)Nc1ccc2c(c1)OCCO2 (configuration not stated)	none
Cc1nn(-c2ccccc2)c(Cl)c1/C=N/NC(=O)c1cccc(S(=O)(=O)N2CCCC2)c1	none
Cc1nnsc1C(=O)NC1CCCc2c1cnn2-c1ccccc1F (configuration not stated)	NR2E3 ag-2 83 | NR2E3 ag confirm 86 | GAL4-VP16 luc inactive
COCc1ccc(C(=O)NC2CCCc3c2cnn3-c2cc(C)cc(C)c2)s1 (configuration not stated)	none (no result: NR2E3 ag-1, T cell modulator) | NR2E3 ag confirm inactive | GAL4-VP16 luc inactive
Cc1noc(C)c1-c1ccc(C(=O)NCc2cccnc2)c2occc12	none (no result: NR2E3 ag-1, T cell modulator)
CC1(c2ccc3ccccc3c2)NC(=O)N(CC(=O)N2CCN(Cc3ccc(C#N)cc3)CC2)C1=O (configuration not stated)	NR2E3 ag-2 105 (no result: NR2E3 ag-1, T cell modulator) | NR2E3 ag confirm 90 | GAL4-VP16 luc 80
Cc1csc2ncnc(N3CCN(C(=S)Nc4ccc(F)cc4F)CC3)c12	none | NR2E3 ag confirm 93 | GAL4-VP16 luc 82
Cc1cc(C(=O)C(C)OC(=O)c2ccc(NC(=O)CC#N)cc2)c(C)n1-c1ccccc1 (configuration not stated)	Myeloid diff MLP active | NR2E3 ag confirm inactive | GAL4-VP16 luc inactive
COC(=O)[C@@]1(C(C)C)N=C(c2cc(OC)c(OC)c(OC)c2)[C@]2(O1)C(=O)N(Cc1ccc(OC)cc1)c1ccc(Br)cc12	none (no result: NR2E3 ag-1, GAA850 FXN act, T cell modulator)
Cc1ccc(Nc2nc(N/N=C/c3c[nH]c4ccccc34)nc(N3CCOCC3)n2)cc1	none | NR2E3 ag confirm inactive | GAL4-VP16 luc inactive
Cc1cc(Cl)ccc1OC(C)C(=O)Nc1ccc(C(=O)Nc2ccccc2C(=O)O)cc1 (configuration not stated)	none | NR2E3 ag confirm inactive | GAL4-VP16 luc inactive
CC(=NNC(=S)Nc1ccc(C)cc1)c1ccccn1	NR2E3 ag-2 71, Myeloid diff MLP inconclusive (no result: NR2E3 ag-1, T cell modulator) | NR2E3 ag confirm inactive | GAL4-VP16 luc inactive
Nc1nc(-c2ccccn2)nc(N)c1Cc1ccc(Cl)cc1Cl	NR2E3 ag-2 91 | NR2E3 ag confirm 100 | GAL4-VP16 luc inactive
Nc1ncc(Br)cc1S(=O)(=O)Nc1cc(C(F)(F)F)cc(C(F)(F)F)c1	NR2E3 ag-2 109 | NR2E3 ag confirm 101 | GAL4-VP16 luc 90
CCOc1ncccc1C(=O)Nc1cc(S(=O)(=O)N2CCCCC2)ccc1Cl	none

Bioassay records (PubChem BioAssay)
